Results from ChEMBL document CHEMBL2057155, “Synthesis of betulinic acid derivatives as entry inhibitors against HIV-1 and bevirimat-resistant HIV-1 variants” (Bioorg Med Chem Lett, 2012).

Key:
[1] = system: Human immunodeficiency virus 1; test: Antiviral activity against HIV1 NL4-3 infected in human TZM-bl cells assessed as reduction in luciferase gene expression by luminescence assay; type: functional, organism-based; conditions: Human immunodeficiency virus 1, NL4-3, TZM-bl
Procedure, shortened: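 Single-cycle HIV-1 NL4-3 infection of TZM-bl cells; HIV-1 tat-driven luciferase expression after viral entry read as the measure of inhibition. […] control is NL4-3 infection without compound. Values are the mean of two or more independent experiments with standard deviation.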

[2] = Cytotoxicity against human MT4 assessed as cell viability after 2 days; type: cell-based; conditions: MT4 cells, read-out: TD50
[3] = system: Human immunodeficiency virus 1; test: Antiviral activity against wild type HIV1 NL4-3 infected in human MT4 cells assessed as reduction of viral p24 level cells […] relative to wild type HIV1 NL4-3 after 4 days by ELISA; type: functional, organism-based; conditions: Human immunodeficiency virus 1, NL4-3, MT4, 96 h
[4] = system: Human immunodeficiency virus 1; test: Ratio of EC50 for bevirimat-resistant HIV1 NL4-3 harboring QVT motif of Gag SP1 V370A mutant to EC50 for wild type HIV1 NL4-3; type: functional
Procedure, shortened: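 Multi-cycle viral replication assay in MT4 cells infected with wild-type HIV-1 NL4-3 or the V370A Gag variant. EC50 was determined against each virus, and the fold ratio was taken as mutant EC50 over wild-type EC50.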

Liver microsomes [5] = conditions: human, 1 µM
Liver microsomes [6] = test: Half life in human liver microsomes at 1 uM
[7] = Cytotoxicity against human TZM-bl assessed as cell viability at 4 uM after 2 days; type: cell-based; conditions: 48 h
Procedure, shortened: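 Toxicity to TZM-bl cells was checked within the single-cycle infection assay at 4 μM.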

[8] = system: Human immunodeficiency virus 1; test: Antiviral activity against bevirimat-resistant HIV1 NL4-3 harboring QVT motif of Gag SP1 V370A mutant infected in human MT4 cells assessed as reduction of viral p24 level cells […] relative to wild type HIV1 NL4-3 after 4 days by ELISA; type: functional, organism-based; conditions: Human immunodeficiency virus 1, NL4-3, MT4, 96 h
[9] = system: Human immunodeficiency virus 1; test: Antiviral activity against bevirimat-resistant HIV1 NL4-3 harboring QVT motif of Gag SP1 deltaV370 mutant infected in human MT4 cells assessed as reduction of viral p24 level cells […] relative to wild type HIV1 NL4-3 after 4 days by ELISA; type: functional, organism-based; conditions: Human immunodeficiency virus 1, NL4-3, MT4, 96 h
Procedure, shortened: (§1)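 Multi-cycle viral replication assay in MT4 cells, run in parallel against wild-type NL4-3 and NL4-3 variants carrying V370A, ΔV370 or ΔT371 in Gag.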

[10] = system: Human immunodeficiency virus 1; test: Antiviral activity against bevirimat-resistant HIV1 NL4-3 harboring QVT motif of Gag SP1 deltaT371 mutant infected in human MT4 cells assessed as reduction of viral p24 level cells […] relative to wild type HIV1 NL4-3 after 4 days by ELISA; type: functional, organism-based; conditions: Human immunodeficiency virus 1, NL4-3, MT4, 96 h; procedure, shortened: as §1
[11] = system: Human immunodeficiency virus 1; test: Antiviral activity against HIV1 NL4-3 harboring QVT motif of Gag SP1 V370A mutant infected in human TZM-bl cells by fluorescence assay relative to wild type HIV1 NL4-3; type: functional
Procedure, shortened: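 Single-round infection of TZM-bl cells with HIV-1 NL4-3 or the NL4-3 V370A mutant. Tat-driven luciferase expression after viral entry was the read-out. Inhibition was taken as the reduction in luciferase signal relative to infected controls without compound, expressed as relative fluorescence units.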

Structure (SMILES)	EC50 [1]	CC50 at 48 h [2]	EC50 [3]	Ratio EC50 [4]	CLH (Liver microsomes [5])	t1/2 (Liver microsomes [6])	Activity [7]	EC50 [8]	EC50 [9]	EC50 [10]	fold change (FC) [11]
C=C(C)[C@@H]1CC[C@]2(C(=O)NCCCCCCCNC(=O)[C@H](CCC(N)=O)NC(=O)OC(C)(C)C)CC[C@]3(C)[C@H](CC[C@@H]4[C@@]5(C)CC[C@H](O)C(C)(C)[C@@H]5CC[C@]43C)[C@@H]12	40 nM	7400 nM	360 nM	5	366 µL/min/mg	18.93 min	Non-toxic	90 nM	–	–	–
C=C(C)[C@@H]1CC[C@]2(C(=O)O)CC[C@]3(C)[C@H](CC[C@@H]4[C@@]5(C)CC[C@H](OC(=O)CC(C)(C)C(=O)O)C(C)(C)[C@@H]5CC[C@]43C)[C@@H]12 [BEVIRIMAT]	–	> 10000 nM	–	–	–	–	–	> 4000 nM	> 4000 nM	> 4000 nM	–
COC(=O)[C@H](CCC(N)=O)NC(=O)CCCCCCCCNC(=O)[C@]12CC[C@@H](C(C)C)[C@@H]1[C@H]1CC[C@@H]3[C@@]4(C)CC[C@H](O)C(C)(C)[C@@H]4CC[C@@]3(C)[C@]1(C)CC2	50 nM	4600 nM	580 nM	5	219 µL/min/mg	31.64 min	Non-toxic	20 nM	–	–	–
C=C(C)[C@@H]1CC[C@]2(C(=O)NCCCCCCCCC(=O)N[C@@H](CCC(N)=O)C(=O)OC)CC[C@]3(C)[C@H](CC[C@@H]4[C@@]5(C)CC[C@H](O)C(C)(C)[C@@H]5CC[C@]43C)[C@@H]12	90 nM	4800 nM	1720 nM	5	230 µL/min/mg	30.13 min	Non-toxic	20 nM	–	–	2
C=C(C)[C@@H]1CC[C@]2(C(=O)NCCCCCCCCC(=O)N[C@@H](CCC(N)=O)C(=O)OCc3ccccc3)CC[C@]3(C)[C@H](CC[C@@H]4[C@@]5(C)CC[C@H](O)C(C)(C)[C@@H]5CC[C@]43C)[C@@H]12	120 nM	15000 nM	190 nM	5	169 µL/min/mg	41.01 min	Non-toxic	50 nM	23 nM	26 nM	2
C=C(C)[C@@H]1CC[C@]2(C(=O)NCCCCCCCNC(C)=O)CC[C@]3(C)[C@H](CC[C@@H]4[C@@]5(C)CC[C@H](O)C(C)(C)[C@@H]5CC[C@]43C)[C@@H]12	80 nM	12600 nM	120 nM	–	272 µL/min/mg	25.48 min	Non-toxic	190 nM	6 nM	27 nM	2
CC(C)[C@@H]1CC[C@]2(C(=O)NCCCCCCCCC(=O)N[C@@H](CCC(N)=O)C(=O)O)CC[C@]3(C)[C@H](CC[C@@H]4[C@@]5(C)CC[C@H](O)C(C)(C)[C@@H]5CC[C@]43C)[C@@H]12	40 nM	18600 nM	830 nM	5	280 µL/min/mg	24.75 min	Non-toxic	240 nM	–	–	–
